Screens deposited in PubChem BioAssay by several laboratories.
Diaph inh CS – diaphorase inhibition or chemical oxidation counter-screen; diaphorase resazurin-to-resorufin fluorescence, NADH, 16 min; bacterial (C. kluyveri) enzyme, not human; inhibition, % at 20 µM; 190,000 tested, 0.69% active; AID 1217;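 active means primary screen inhibition at 20 µM above a set limit, cut at about 50% in these data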
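Assay system – diaphorase enzyme from Clostridium kluyveri · Amount – diaphorase 0.14 U/mL (working solution) · Times – reaction incubation of 16 min at room temperature · Controls – No-NADH positive control and DMSO neutral control · Signal – resorufin fluorescence 544/590 nm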
L major viab – reduces viability of Leishmania major promastigotes; resazurin fluorescence viability; inhibition, % at 10 µM; 200,000 tested, 9% active; AID 1063; in the data active means inhibition above about 50%;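 further: promastigotes grown with compound for 44 hours at 28 °C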
WT yeast gro inh – growth inhibition of WT yeast, mitochondrial fusion screen; 190,000 tested, 2.1% active; mitochondrial fusion phenotypic screen, WT strain; AID 1362; inhibition, % at 10 µM; in the data active means inhibition above about 58%; tested in S. cerevisiae
ROMK mod – modulators of human ROMK potassium channel; P48048; Tet-inducible ROMK, thallium flux fluorescence; actives lie on both sides; B-score at 10 µM; 130,000 tested, 2% active; AID 1918;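 active means signal ratio slope over the read window, or its plate-corrected B-score, at least 3 SD from the plate mean, either direction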;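 further: B-score of the F/F0 ratio slope over 7 to 12 s after thallium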
Target sequence (P48048 whole entry, looked up): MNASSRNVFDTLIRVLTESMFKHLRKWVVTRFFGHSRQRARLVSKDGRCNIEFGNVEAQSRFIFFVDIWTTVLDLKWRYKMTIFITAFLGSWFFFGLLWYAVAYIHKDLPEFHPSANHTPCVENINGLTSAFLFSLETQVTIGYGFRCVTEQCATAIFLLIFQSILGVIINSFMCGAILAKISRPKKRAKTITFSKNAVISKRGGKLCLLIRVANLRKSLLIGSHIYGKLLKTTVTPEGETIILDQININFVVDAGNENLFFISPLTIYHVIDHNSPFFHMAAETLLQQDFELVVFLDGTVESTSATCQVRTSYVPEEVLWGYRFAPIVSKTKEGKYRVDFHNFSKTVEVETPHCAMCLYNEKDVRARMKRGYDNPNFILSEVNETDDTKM
Diaphorase act – activates diaphorase or chemically reduces, flagging diaphorase assay artifacts; activation factor at 20 µM; Diaphorase/resazurin coupled assay, resorufin fluorescence, 16 min; stronger effect = higher value; 1 = vehicle wells, 0 = NADH-free wells; 190,000 tested, 0.005% active; AID 1229;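 active means diaphorase activity raised at least twofold by the compound at 20 µM; inactive means activation factor below 2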
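Material: bacterial diaphorase enzyme (C. kluyveri); amount: enzyme 0.07 U/mL final; reagent: NADH substrate 0.114 mM plus resazurin dye 0.1 mM, final; doses: single compound dose of 20 µM, 1% DMSO final; timing: 16 min enzyme reaction, ambient temperature; measured by: fluorescence of resorufin, 544 nm excitation, 590 nm emission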
KCC2 mod – modulates chloride dependent transport by human KCC2. 190,000 tested, 2.2% active. B-score of Tl+ flux slope (higher = more flux/activation; lower = inhibition) at 10 µM. KCC2 cells, thallium flux FluoZin-2 fluorescence. AID 1456. Q9H2X9;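 active means thallium flux slope and its plate-corrected score both differing from the plate sample mean at a set confidence after two filtering rounds, in either direction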;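 further: slope of fluorescence scaled to starting intensity during 10 to 20 s after thallium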
Large screens that a line does not name were inactive; ! = a repeat was not active. Only some compounds are listed: those with a hit (about 12% of all), similar ones and a draw of the others.

Cn1nc(-c2ccccc2)c(CN2CCN(c3ncccn3)CC2)c1Cl	none
CC(=O)c1ccc(N2CCN(C(=S)Nc3cccc(Cl)c3)CC2)cc1	L major viab 56.6
COc1ccc2cc(S(=O)(=O)N3CCCCCC3)ccc2c1	L major viab 56.6
CCOC(=O)C1=NN(c2ccc(C)cc2)C2(S1)SC(C(C)=O)=C(C)N2c1ccccc1 (stereo not drawn)	none (no result: ROMK mod)
Cc1cc(C)n2nc(C(=O)N/N=C/c3cccc(Cl)c3)nc2n1	none (no result: Diaph inh CS, L major viab, WT yeast gro inh, ROMK mod, Diaphorase act)
Cc1ccc(CC(=O)Nc2ccccc2-c2ccccc2)cc1C	L major viab 70 (no result: ROMK mod)
O=C(Nc1c(S(=O)(=O)c2ccc(Cl)cc2)csc1Br)c1ccccc1Cl	none (no result: Diaph inh CS, L major viab, WT yeast gro inh, ROMK mod, Diaphorase act)
COc1ccc(NC(=O)CC2C(=O)N(C)C(=S)N2CCc2ccccc2F)cc1 (stereo not drawn)	none
S=C(NCCCN1CCOCC1)N1CCOCC1	none (no result: Diaph inh CS, L major viab, WT yeast gro inh, Diaphorase act)
COc1cccc2cc(C(C)OC(=O)Nc3ccc(C)cc3)oc12 (stereo not drawn)	none
CCOC(=O)/C(C#N)=C\c1cccnc1	none
Cc1ccc(C(=O)Nc2nc(C(C)(C)C)cs2)s1	L major viab 55.2
Cc1ccc(SCCNC(=O)c2ccc(C)c([N+](=O)[O-])c2)cc1	none (no result: ROMK mod, KCC2 mod)
CCCCCCCCCCCCCCCC[n+]1cccc2ccccc21	L major viab 100 (no result: ROMK mod)
O/N=C1/C2C3C(Br)C4C5CC(C1C53)C24 (stereo not drawn)	none
O=C(O)C1C2CCCCC2=C2CCCCC2C1C(=O)c1ccccc1 (stereo not drawn)	none (no result: Diaph inh CS, L major viab, WT yeast gro inh, ROMK mod, Diaphorase act)
O=C(c1ccc2c(c1)OCO2)N(Cc1cccs1)C1(C(=O)NC2CCCCC2)CCCCC1	WT yeast gro inh 62
CC1CCc2nc(NC(=O)CN3CCN(Cc4ccc5c(c4)OCO5)CC3)sc2C1 (stereo not drawn)	L major viab 99.4 (no result: ROMK mod, KCC2 mod)
Cc1ccc(S(=O)(=O)N2CCN(CC(O)c3ccccc3)CC2)cc1C (stereo not drawn)	none
Cc1cc(C(=O)CSc2ncn[nH]2)c(C)n1-c1cccc(S(=O)(=O)N2CCOCC2)c1	L major viab 59 (no result: ROMK mod)
OCCN(Cc1ccccc1)CC(O)COc1ccc(-c2ccccc2)cc1 (stereo not drawn)	WT yeast gro inh 66 (no result: Diaph inh CS, Diaphorase act)
COC(=O)c1ccc(C(=O)OC)c(NC(=S)N2CCN(c3cccc(Cl)c3)CC2)c1	L major viab 73.6 (no result: ROMK mod)
COc1cc(/C=N/NC(=O)COc2cccc(F)c2)ccc1OS(=O)(=O)c1ccc(C)cc1	L major viab 99
O=C(NC1CC1)C1=C[C@@H](C2CCCCC2)C[C@@H](OCc2ccc(CO)cc2)O1	L major viab 98 (no result: ROMK mod)
Cc1ccccc1C(OCCN(C(C)C)C(C)C)c1ccccc1 (stereo not drawn)	none (no result: ROMK mod)
Cc1cccc(NC(=O)c2cc(NC(=O)c3ccco3)ccc2Cl)n1	L major viab 85 (no result: ROMK mod)
COc1ccc(CNC(=O)C(NC(C)=O)C(=O)Nc2ccc(C(C)C)cc2)cc1 (stereo not drawn)	none
COc1ccc(/C=C/C(=O)OCCCN(C)C)cc1	none
Cc1cc2cc(CCNC(=O)c3ccc(C)c([N+](=O)[O-])c3)c(=O)[nH]c2cc1C	Diaph inh CS 71.7
c1ccc(CSc2nnc(-c3sccc3-n3cccc3)o2)cc1	none (no result: ROMK mod)
Cc1ccccc1N1C(=O)C(Cl)=C(N2CCN(c3ccccc3)CC2)C1=O	none (no result: KCC2 mod)
COc1cc(OC)cc(C(=O)N[C@H](C(=O)NCc2ccco2)C(C)C)c1	none
Cc1n(C)c2cc(Cl)ccc2[n+]1Cc1ccccc1	none
CC(C)C[C@H](NC(=O)OC(C)(C)C)c1nnc(SCc2ccccc2)o1	L major viab 85
c1ccc(COc2ccccc2CNC2CCCC2)cc1	L major viab 70.3
CC(C)[C@H](NC(=O)c1ccc(C(C)(C)C)cc1)C(=O)Nc1nnc(C2CC2)s1	L major viab 84 (no result: ROMK mod)
CCN(CC)S(=O)(=O)c1ccc(NC(=O)Cc2cccs2)cc1	none
COc1ccc(CC(=O)NCc2nnc(SCc3ccc(C)cc3)n2C)cc1	none
CCN(Cc1ccccc1)S(=O)(=O)c1cc(C(=O)NC(C)C2CC3CCC2C3)ccc1OC (stereo not drawn)	L major viab 84
OCC1(Cc2ccccc2)CCN(Cc2ccc(-c3ccco3)cc2)CC1	L major viab 91
CCOc1ccc(/C=N/OCC(=O)Nc2ccc3c(c2)OCO3)cc1	none
c1ccc(-c2ccc(C(c3ccccc3)n3ccnc3)cc2)cc1 (stereo not drawn)	L major viab 97.8, WT yeast gro inh 73.4! (no result: ROMK mod)
O=C(C1CC1)N1CCC(C(O)(c2ccccc2)c2ccccc2)CC1	L major viab 95.0
COc1cc(/C=C(/C#N)c2nc3ccccc3c(=O)[nH]2)ccc1O	none
Cc1cc(C)c(S(=O)(=O)c2ccccc2C)c(Cl)n1	L major viab 100.5 (no result: ROMK mod)
COc1ccc(-c2csc(NC(=O)C3=NN(c4ccccc4)C(=O)CC3)n2)cc1	none
O=C(OCC(=O)N1CCc2ccccc2C1)c1cccnc1Cl	none (no result: ROMK mod)
Cc1ccc(CSc2nnc3ccc(-c4ccncc4)nn23)cc1	none
COC(=O)[C@@]1(Cc2ccc(F)cc2)[C@H]2c3cc(C(=O)N(C)C)n(Cc4ccccc4)c3C[C@H]2CN1C(=O)c1ccccc1	none
COc1ccccc1NC(=O)Cc1noc(CSc2n[nH]c(N)n2)n1	none
Cc1cc(/C=C2\NC(=S)NC2=O)c(C)n1-c1cccnc1	none (no result: Diaph inh CS, L major viab, WT yeast gro inh, ROMK mod, Diaphorase act)
CN1CCN(c2ccc(C(=O)c3cn(-c4ccc(F)c(Cl)c4)nn3)cc2)CC1	L major viab 50.0
O=C(COC(=O)CCc1nc2ccccc2n1-c1ccccc1)Nc1ccc(N2CCCCC2)cc1	none (no result: ROMK mod)
Cc1ccc(S(=O)(=O)Nc2cccc3ncccc23)s1	L major viab 100.2, WT yeast gro inh 71.0, KCC2 mod 52.1
CC1(C)CSC(=NCCc2ccccc2)N1C(=O)c1ccc(C#N)cc1	L major viab 92 (no result: ROMK mod)
COc1cc(Br)cc(C2C3=C(CCCC3=O)N(c3ccc(F)cc3)C3=C2C(=O)CCC3)c1O	L major viab 58
Cc1cccc(N2CCN(C(=O)c3cc4c(C)nc5ccccc5c4o3)CC2)c1C	WT yeast gro inh 67 (no result: Diaph inh CS, L major viab, ROMK mod, Diaphorase act, KCC2 mod)
OC(COc1ccc2c(c1)CCC2)CN1CCN(c2ccccc2F)CC1 (stereo not drawn)	L major viab 74 (no result: ROMK mod)
CCOC(=O)COc1ccc(S(=O)(=O)N2CCc3ccccc3C2)cc1	none (no result: ROMK mod)
